Screening results as filed in PubChem.
rCAG RNA binder = binds r(CAG) RNA repeats; r(CAG) RNA repeat, TO-PRO-1 dye displacement fluorescence; inhibition, % at 3 µM; hit rate 1.3% among 370,000;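 active = inhibition above the plate cutoff, the mean of all test compounds on that plate plus 3 SD, cut at about 35% in these data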;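 note: 0% = DMSO alone and 100% = 100 µM mitoxantrone as full dye displacement; higher means more dye released from RNA so lower well fluorescence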
HTRA1 inhibitor = inhibitors of human serine peptidase HTRA1. recombinant HTRA1, FP-rhodamine activity-based probe, fluorescence polarization. Q92743. AID 504803. hit rate 0.5% among 340,000. inhibition, % at 5.96 µM; in the data active = inhibition above about 36%;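 note: 0% = enzyme with DMSO and 100% = wells lacking enzyme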
ABHD4 inh = inhibitors of mouse ABHD4; Q8VD66; AID 720543; purified mABHD4, FP-Rh probe fluorescence polarization; inhibition, % at 8.92 µM; hit rate 0.54% among 370,000;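 active = inhibition exceeding the mean over every tested compound plus 3 SD, cut at about 30% in these data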;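 note: 0% = plate median of compound wells and 100% = S159A mutant with DMSO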
Target sequence (Q8VD66 whole entry, looked up): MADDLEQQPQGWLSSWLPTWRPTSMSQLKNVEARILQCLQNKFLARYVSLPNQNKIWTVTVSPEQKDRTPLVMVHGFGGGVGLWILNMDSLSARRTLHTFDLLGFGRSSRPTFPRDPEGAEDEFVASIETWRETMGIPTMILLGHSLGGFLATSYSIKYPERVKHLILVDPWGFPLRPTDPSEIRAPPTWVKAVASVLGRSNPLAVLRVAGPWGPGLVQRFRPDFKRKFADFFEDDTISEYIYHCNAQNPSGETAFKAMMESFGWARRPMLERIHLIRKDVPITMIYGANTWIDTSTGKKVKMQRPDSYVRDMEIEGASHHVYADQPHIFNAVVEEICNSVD
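System: mouse ABHD4 enzyme, wild type / Medium: HEPES pH 7.0, NaCl, Pluronic buffer / Reagent: FP-Rh activity-based fluorescent probe / Control set: S159A mutant high control, sample median low control / Detection: fluorescence polarization with parallel and perpendicular emission, 525/598 nm / Schedule: 45 min + 60 min at 25 °C / Compound dosing: 8.92 µM, single dose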
SIAE primary = human SIAE inhibition, primary screen; SIAE FP-Rh probe binding, fluorescence polarization; inhibition, % at 9.66 µM; hit rate 0.69% among 370,000; AID 1053197;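 active = inhibition above a cutoff: mean of compounds within the control limits plus 3 SD of those, cut at about 17% in these data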;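 note: 0% = plate median of compound wells and 100% = probe without SIAE protein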
TCR CD3 inh = blocks the human TCR-CD3 interaction | inhibition, % at 9.4 µM | hit rate 0.37% among 360,000 | TAMRA-labeled TCR probe fluorescence, biochemical | AID 651800; in the data active = inhibition above about 19%;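 note: recombinant mutant TCR 2C K166C tagged with TAMRA read by polarization; 0% = receptor in buffer alone and 100% = receptor with positive control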
Active calls of the source: *; · = no result shown; ! = a repeat was not active. A selection: hits, their analogues and other compounds. The true share with any hit is near 2.5%.

SMILES | rCAG RNA binder | HTRA1 inhibitor | ABHD4 inh | SIAE primary | TCR CD3 inh
O=C(Cc1ccccc1)NCC(=O)OCc1ccc([N+](=O)[O-])cc1 | 2.9 | -2.2 | 2.2 | -2.1 | 0.5
CCOc1c(Cl)cc(C(=O)Nc2ccccc2C(=O)O)cc1Cl | 50.9* | -46.5 | -14.8 | -32.9 | 8.6
O=C(c1ccccc1NS(=O)(=O)c1ccc([N+](=O)[O-])cc1[N+](=O)[O-])N1O[C@@H]2C=C[C@H]1C2 | 35.1* | 18.2 | 19.8 | 3.5 | 0.3
Cc1[nH]c2ccccc2c1/C=N/Nc1cccc(C(=O)O)c1 | 21.4 | 17.6 | 33.6* | 6.9 | 11.7
N=C1/C(=C/c2ccc(-c3cccc(C(=O)O)c3)o2)C(=O)N=C2SC=C(c3ccccc3)N12 | 81.3* | -25.6 | 4.6 | -30.8 | 13.2
COC(=O)c1ccc(CN2CCCC(CO)(Cc3ccccc3F)C2)cc1 (stereo unspecified) | -9.0 | -10.4 | 4.5 | -8.3 | 2.6
CCc1ccccc1Nc1nc2ccccc2n1CC | -3.7 | 0.6 | 0.8 | 6.7 | 1.6
O=C(CSc1nnc2ccccn12)c1ccc2c(c1)OCCO2 | 1.9 | -0.1 | -9.2 | -8.7 | 3.6
COc1ccc2c3c(ccc2c1)C(=O)/C(=C/O)CC3 | 17.5 | 37.9* | 27.2 | 5.6 | 4.6
FC(F)(F)c1cc(Cl)c2nc(-c3ccco3)c(Cc3ccccc3C(F)(F)F)n2c1 | 58.4* | · | -1.6 | 3.8 | 5.5
COCCOC(=O)C1=C(C)NC2=C(C(=O)CC(C)(C)C2)C1c1ccc2c(c1)OCO2 (stereo unspecified) | -6.1 | 3.4 | 4.5 | -0.1 | -0.5
Nc1c(C(=O)NC2CC2)sc2nc3c(c(-c4ccco4)c12)CC/C3=C/c1ccco1 | · | 53.9* | · | · | ·
Nc1c(N2CCCC2)cc(Cl)c2nonc12 | · | 36.9* | · | · | ·
COc1ccc(S(=O)(=O)N(C)C[C@H]2Oc3ccc(NC(=O)Nc4ccc5c(c4)OCO5)cc3CC(=O)N([C@@H](C)CO)C[C@@H]2C)cc1 | 13.0 | -5.5 | -1.1 | 17.7* | -4.9
CCOC(=O)C1=C[C@@H](C(C)(C)C)N(S(=O)(=O)c2ccc(C)cc2)[C@H]1c1ccccc1 | 2.2 | · | -13.6 | -3.9 | -2.9
O=C(Nc1cccc(-n2cnnn2)c1)c1cc(Cl)ccc1Cl | 5.4 | -22.1 | -9.8 | 6.8 | -0.2
CCC1(C(=O)c2ccc(Cl)cc2)C2c3ccccc3OC(=O)C21C(=O)Nc1ccccc1 (stereo unspecified) | 40.2* | -22.2 | -9.6 | 4.2 | 4.2
CCN(CC)C(=O)C1CCCN(Cc2cccc(Oc3ccccc3)c2)C1 (stereo unspecified) | -6.7 | 2.9 | 8.5 | 7.2 | 4.5
COc1cc(NC(=O)c2cc3cccc(OC)c3o2)cc(C(=O)Nc2cccc(C(F)(F)F)c2)c1 | 0.9 | -65.8 | -45.1 | -137.2 | 44.7*
Cc1ccc(C(=O)NNC(=O)c2cccc(S(=O)(=O)N3CCOCC3)c2)cc1 | 3.7 | 3.2 | 2.8 | 5.9 | 0.5
COc1ccc(-c2c(C(F)(F)F)[nH]n3c(=O)cc(-c4ccccc4)nc23)cc1 | 38.5* | 8.0 | -19.7 | 4.6 | 0.2
COC(=O)[C@@]1(Cc2ccc(F)cc2)[C@H]2c3cc(C(=O)N4CCCC4)n(Cc4ccc(C(F)(F)F)nc4)c3C[C@H]2CN1C(=O)c1ccccc1 | 1.5 | · | -7.8 | 17.1* | 2.5
CCc1nc(N[C@@H](Cc2c[nH]c3ccccc23)C(=O)O)c2oc3ccccc3c2n1 | 36.5* | -5.8 | 1.8 | 2.6 | 5.1
Cc1[nH]c2ccccc2c1C(C#N)(C#N)C1C(=O)c2ccccc2C1=O | 20.3 | 27.2 | 39.0* | 8.4 | -1.1
O=C(Nc1ccc(N2CCCCC2)c(Cl)c1)c1ccc(N2CCOCC2)c([N+](=O)[O-])c1 | 1.8 | -3.9 | -0.7 | 13.3 | -5.5
SMILES | rCAG RNA binder | HTRA1 inhibitor | ABHD4 inh | SIAE primary | TCR CD3 inh
COc1ccc(-c2cc(C(=O)N3CCc4ccccc4C3)no2)cc1 | -3.5 | -10.5 | 9.1 | -1.4 | 0.9
NC(=O)Nc1ccc(C(=O)OCC(=O)N2CCCC2=O)cc1 | 2.5 | 0.9 | -5.8 | -0.1 | 1.1
Clc1ccc(Sc2cc(N3CCOCC3)nc(-c3ccccc3)n2)cc1 | -0.9 | -3.4 | 3.5 | 3.8 | -9.4
COc1ccc(CN2CCN(c3ccccc3OC)CC2)cc1OC | -6.8 | 5.0 | 11.5 | 8.0 | -4.7
O=[N+]([O-])c1cc2oc3c(c2c(C=NCc2ccncc2)c1O)CCCC3 | · | 49.6* | · | · | ·
O=S(=O)(Nc1nc2ccccc2s1)c1ccc(Cl)s1 | 43.7* | -14.0 | -27.5 | 1.8 | 10.4
NS(=O)(=O)c1cccc(NC(=S)NC(=O)c2cccc([N+](=O)[O-])c2)c1 | 3.9 | 3.2 | -3.2 | 11.7 | -4.2
COc1ccc(Br)cc1C(=O)Nc1ccc(N2CCCC2)cc1 | 17.6 | 6.2 | 14.6 | 9.4 | 19.0*
COc1cccc(-c2cccc(NC(=O)C3CCN(Cc4cccc(C)n4)CC3)c2)c1 | -11.8 | 10.0 | -3.9 | -3.6 | -6.4
Cc1ccc(Nc2nnc(SCC(=O)c3ccc(O)cc3O)s2)cc1 | 56.0* | -18.5 | 9.6 | 8.2 | -7.0
COc1ccc(CNc2cccc3[nH]c(C(F)(F)F)nc23)cc1 | 42.2* | 17.6 | 14.6 | 15.4 | 2.1
Cc1c(Cl)cccc1NC(=O)c1cc(S(=O)(=O)N2CCOCC2)cn1C | 1.0 | -4.8 | 6.1 | -2.5 | 3.8
O=S1(=O)CC2SC(=S)N(c3ccccc3)C2C1 (stereo unspecified) | -0.9 | · | -4.0 | -6.7 | -4.8
Cc1[nH]n(-c2ccccc2)c(=O)c1-c1ccccc1 | 5.8 | -7.0 | 11.8 | 18.4* | 1.2
Cc1ccccc1C(=O)Nc1ccc(-c2nc3ccc(C(=O)c4ccccc4)cc3[nH]2)cc1 | 25.2 | -112.2 | -110.0 | -144.9 | 67.2*
Cc1cccc(N2CCN(C(=O)CCC(=O)N3CC(C)Oc4ccccc43)CC2)c1C (stereo unspecified) | -0.7 | -2.1 | -0.8 | -4.8 | 20.5*
COc1ccc2cc3[n+](cc2c1O)CCc1cc2c(cc1-3)OCO2 | 17.0 | · | 31.5* | 20.5* | 24.5*
CCc1ccc(OCC2Cn3c(nc4c3c(=O)[nH]c(=O)n4C)O2)cc1 (stereo unspecified) | -4.5 | -3.0 | -1.5 | -2.1 | -6.9
CCN1CCN(Cc2ccc(NC(=O)c3cc(NC(=O)c4cc(-c5ccc(OC)cc5)n[nH]4)cc(OC)c3)cc2C(F)(F)F)CC1 | 4.8 | -105.2 | -88.2 | -136.4 | 27.9*
NS(=O)(=O)c1ccc(CNC(=O)c2ccc(Cl)c([N+](=O)[O-])c2)cc1 | -2.2 | 3.8 | -0.7 | -5.4 | -7.7
CCn1cc(C(=O)Nc2ncccc2O)c(=O)c2cc(F)c(N3CCN(C(=O)c4ccco4)CC3)cc21 | 4.4 | 16.0 | 7.3 | 3.7 | 19.5*
CCOC(=O)c1cc(N2CCCCC2)nc2ccccc12 | 2.8 | -9.5 | -4.4 | -0.3 | 6.9
COc1ccc(NC(=O)CSc2nc3[nH]c(=O)[nH]c(=O)c3s2)cc1OC | 5.9 | 11.8 | 9.3 | 2.4 | 6.6
O=C(Nc1ccc([N+](=O)[O-])cc1)Nc1ccc(OC(F)F)c(Cl)c1 | 21.9 | -111.7 | -29.1 | -283.7 | 40.3*
COc1ccc(C2=NN(c3nc(-c4ccccc4)c(CC(=O)O)s3)C(c3ccco3)C2)cc1 (stereo unspecified) | 45.7* | -31.9 | -7.9 | -25.4 | -4.2
